The results in this text go back to ChEMBL document CHEMBL4613265, “Novel Human Neutral Sphingomyelinase 2 Inhibitors as Potential Therapeutics for Alzheimer's Disease” (J Med Chem, 2020).

The nature of data set [1]: Stability in mouse liver microsomes assessed as parent compound remaining at 1 uM measured after 60 mins in absence of NADPH by LC-MS/MS analysis. It is filed as ADME, Microsome. To be noted: for remaining at 1 h, 1 µM: liver microsomes, read-out: Stability. In short, it runs like this: (§1)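 Cofactor-free control for cofactor-independent degradation. Mouse or human liver microsomes at 0.2 mg/mL, 1 μM compound (final), 100 mM potassium phosphate at pH 7.4, no NADPH regenerating system. Adding microsomes started the reaction; run in triplicate. Sampled at 60 min and quenched with three volumes of ice-cold acetonitrile spiked with internal standard.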
(In general: Liver microsomes are a subcellular fraction often used to study metabolism.)

Data set [2] is described as follows: Stability in human liver microsomes assessed as parent compound remaining at 1 uM measured after 60 mins in absence of NADPH by LC-MS/MS analysis. It is filed as ADME, Microsome. To be noted: for remaining at 1 h, 1 µM: liver microsomes, read-out: Stability. In short, it runs like this: as §1
The next data set concerns Cytochrome P450. The data set can be described thus: Stability in human liver microsomes assessed as CYP450-mediated metabolism by measuring parent compound remaining at 1 uM measured after 60 mins in presence of NADPH generating system by LC-MS/MS analysis. Type of data set: ADME. Conditions: 1 h. In short, it runs like this:
(§2)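 Liver microsomes from mouse or human, 0.2 mg/mL, with 1 μM compound (final) in 100 mM potassium phosphate at pH 7.4. Adding microsomes started the reaction; triplicates. After 60 min, quenched with 3 volumes of ice-cold acetonitrile containing internal standard.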

Data set [3] in a line: Stability in mouse liver microsomes assessed as CYP450-mediated metabolism by measuring parent compound remaining at 1 uM measured after 60 mins in presence of NADPH generating system by LC-MS/MS analysis. Conditions: 1 h. Type of data set: ADME. In short, it runs like this: as §2

A value given as a limit tells only on which side of the number the result lay.

As to `COc1ccc(-c2c(C)nc3c(N4CC[C@@H](NC(C)=O)C4)cc(C)nn23)cc1F`, the remaining at 1 h, 1 µM in data set [1] and in data set [2] was greater than 95% in each case.
Regarding `CC(=O)N[C@@H]1CCN(c2cc(C)nn3c(-c4cccc(N5CCOCC5)c4)c(C)nc23)C1`, the remaining at 1 h, 1 µM in data set [1] and in data set [2] was greater than 95% in each case.
Consider `CC(=O)N[C@@H]1CCN(c2cc(C)nn3c(-c4cccc(S(=O)(=O)N(C)C)c4)c(C)nc23)C1`, for which the remaining at 1 h, 1 µM in data set [1] and in data set [2] was greater than 95% throughout.
On to `COc1ccc(-c2c(C)nc3c(N4CC[C@@H](NC(=O)C(F)(F)F)C4)cc(C)nn23)cc1OC`, for which the remaining at 1 h, 1 µM in data set [1] and in data set [2] was greater than 95% each time. Also, the Stability with Cytochrome P450 is 113%. For the same molecule, in data set [3], the Parent compound remaining was 117%.
As to `CC(=O)N[C@@H]1CCN(c2cc(C)nn3c(-c4ccc(OC(F)(F)F)cc4)c(C)nc23)C1`, the remaining at 1 h, 1 µM in data set [1] and in data set [2] was greater than 95% in each case. Moreover, the Stability in the data set with Cytochrome P450 turned out to be 114%. In addition, the Parent compound remaining in data set [3] was 72%.
For `COc1ccc(-c2c(C)nc3c(N4CC[C@@H](NC(C)=O)C4)ccnn23)cc1OC`, the remaining at 1 h, 1 µM in data set [1] and in data set [2] was greater than 95% throughout.
For the molecule `COc1ccc(-c2c(C)nc3c(N4CC[C@@H](NC(=O)C(F)(F)c5ccccc5)C4)cc(C)nn23)cc1OC`, the remaining at 1 h, 1 µM in data set [1] and in data set [2] was greater than 95% each time. For the same molecule, the Stability in the data set with Cytochrome P450 came to 20%. In data set [3], the Parent compound remaining was determined as 6%.
`COc1ccc(-c2c(C)nc3c(N4CC[C@@H](NC(=O)Oc5ccc6ccccc6c5)C4)cc(C)nn23)cc1OC`: the remaining at 1 h, 1 µM in data set [1] and in data set [2] was greater than 95% each time.
Regarding `COc1ccc(-c2c(C)nc3c(N4CC[C@@H](NC(=O)COc5ccccc5)C4)cc(C)nn23)cc1OC`, the remaining at 1 h, 1 µM in data set [1] and in data set [2] was greater than 95% throughout.
Take `CC(=O)N[C@@H]1CCN(c2cc(C)nn3c(-c4ccc5cc[nH]c5c4)c(C)nc23)C1`: the remaining at 1 h, 1 µM in data set [1] and in data set [2] was greater than 95% each time.
Consider `COc1ccc(-c2c(C)nc3c(N4CC[C@@H](NS(=O)(=O)c5ccccc5)C4)cc(C)nn23)cc1OC`, for which the remaining at 1 h, 1 µM in data set [1] and in data set [2] was greater than 95% throughout. Further, the Stability with Cytochrome P450 amounted to 43%. Besides, the Parent compound remaining in data set [3] came to 20%.
`COc1ccc(-c2c(C)nc3c(N4CC[C@@H](F)C4)cc(C)nn23)cc1OC`: the remaining at 1 h, 1 µM in data set [1] and in data set [2] was greater than 95% each time.
With `COc1ccc(-c2c(C)nc3c(N4CC[C@@H](NS(=O)(=O)c5ccc(NC(C)=O)cc5)C4)cc(C)nn23)cc1OC`, the remaining at 1 h, 1 µM in data set [1] and in data set [2] was greater than 95% in each case.
On to `CSc1ccc(-c2c(C)nc3c(N4CC[C@@H](NC(C)=O)C4)cc(C)nn23)cc1`, for which the remaining at 1 h, 1 µM in data set [1] and in data set [2] was greater than 95% throughout. Moreover, the Stability with Cytochrome P450 is recorded as 84%. Besides, in data set [3], the Parent compound remaining is on record as 32%.
On to `CC(=O)N[C@@H]1CCN(c2cc(C)nn3c(-c4ccc(C(F)(F)F)cc4)c(C)nc23)C1`, for which the remaining at 1 h, 1 µM in data set [1] and in data set [2] was greater than 95% throughout.
For the molecule `COc1ccc(-c2c(C)nc3c(N4CC[C@@H](NS(=O)(=O)c5ccc(C#N)cc5)C4)cc(C)nn23)cc1OC`, the remaining at 1 h, 1 µM in data set [1] and in data set [2] was greater than 95% each time.
Take `COc1ccc(-c2c(C)nc3c(N4CC[C@@H](N)C4)cc(C)nn23)cc1OC`: the remaining at 1 h, 1 µM in data set [1] and in data set [2] was greater than 95% in each case.
For `COc1ccc(-c2c(C)nc3c(N4CC[C@@H](n5cc(-c6ccccc6)nn5)C4)cc(C)nn23)cc1OC`, the Stability entry in data set [1] (microsomes, 1 h, 1 µM) was “Unstable”; in data set [2] (microsomes, 1 h, 1 µM) it was “Unstable”.
Regarding `COc1ccc(-c2c(C)nc3c(N4CC[C@@H](NS(N)(=O)=O)C4)cc(C)nn23)cc1OC`, the remaining at 1 h, 1 µM in data set [1] and in data set [2] was greater than 95% throughout.
Turning to `CCN(CCNC(C)=O)c1cc(C)nn2c(-c3ccc(OC)c(OC)c3)c(C)nc12`, the remaining at 1 h, 1 µM in data set [1] and in data set [2] was greater than 95% each time.
Consider `COc1ccc(-c2c(C)nc3c(N4CCN(C(=O)OC(C)(C)C)C4)cc(C)nn23)cc1OC`, for which the remaining at 1 h, 1 µM in data set [1] and in data set [2] was greater than 95% throughout.
For the molecule `CC(=O)N[C@@H]1CCN(c2cc(C)nn3c(-c4ccccc4)c(C)nc23)C1`, the remaining at 1 h, 1 µM in data set [1] and in data set [2] was greater than 95% in each case.
Consider `COc1ccc(-c2c(C)nc3c(N4CC[C@@H](NC(=O)Oc5cccc(C)c5)C4)cc(C)nn23)cc1OC`, for which the remaining at 1 h, 1 µM in data set [1] and in data set [2] was greater than 95% in each case.
Consider `COc1ccc(-c2c(C)nc3c(N4CC[C@@H](NC(=O)[C@@H](OC)c5ccccc5)C4)cc(C)nn23)cc1OC`, for which the remaining at 1 h, 1 µM in data set [1] and in data set [2] was greater than 95% throughout.
As for `COc1ccc(-c2c(C)nc3c(N4CC[C@@H](NC(=O)OCc5ccccc5)C4)cc(C)nn23)cc1OC`, the remaining at 1 h, 1 µM in data set [1] and in data set [2] was greater than 95% each time.
For `COc1ccc(-c2c(C)nc3c(N4CC[C@@H](O)C4)cc(C)nn23)cc1OC`, the remaining at 1 h, 1 µM in data set [1] and in data set [2] was greater than 95% each time.
For `COc1ccc(-c2c(C)nc3c(N4CC[C@@H](OC(C)=O)C4)cc(C)nn23)cc1OC`, the remaining at 1 h, 1 µM in data set [1] and in data set [2] was greater than 95% in each case.
For the molecule `COc1ccc(-c2c(C)nc3c(N4CCN(C(=O)C5CCCCC5)CC4)cc(C)nn23)cc1OC`, the remaining at 1 h, 1 µM in data set [1] and in data set [2] was greater than 95% each time.
In the case of `COc1ccc(-c2c(C)nc3c(N4CC[C@@H](NS(=O)(=O)C(C)C)C4)cc(C)nn23)cc1OC`, the remaining at 1 h, 1 µM in data set [1] and in data set [2] was greater than 95% each time.
Consider `COc1ccc(-c2c(C)nc3c(N4CC[C@@H](NC(=O)Cc5ccccc5)C4)cc(C)nn23)cc1OC`, for which the remaining at 1 h, 1 µM in data set [1] and in data set [2] was greater than 95% in each case.
For `COc1ccc(-c2c(C)nc3c(N4CC[C@@H](NC(=O)OC5CCCCC5)C4)cc(C)nn23)cc1OC`, the remaining at 1 h, 1 µM in data set [1] and in data set [2] was greater than 95% each time.
For the molecule `COc1cc(-c2c(C)nc3c(N4CC[C@@H](NC(C)=O)C4)cc(C)nn23)ccc1F`, the remaining at 1 h, 1 µM in data set [1] and in data set [2] was greater than 95% throughout.
On to `COc1ccc(-c2c(C)nc3c(N4CC[C@@H](NC(C)=O)C4)cc(Cl)nn23)cc1OC`, for which the remaining at 1 h, 1 µM in data set [1] and in data set [2] was greater than 95% each time.
On to `COc1ccc(-c2c(C)nc3c(N4CC[C@H](O)C4)cc(C)nn23)cc1OC`, for which the remaining at 1 h, 1 µM in data set [1] and in data set [2] was greater than 95% in each case.
Turning to `CC(=O)N[C@@H]1CCN(c2cc(C)nn3cc(C)nc23)C1`, the remaining at 1 h, 1 µM in data set [1] and in data set [2] was greater than 95% in each case.
As for `COc1ccc(-c2c(C)nc3c(N4CC[C@@H](NC(=O)c5ccccc5)C4)cc(C)nn23)cc1OC`, the remaining at 1 h, 1 µM in data set [1] and in data set [2] was greater than 95% in each case.
Turning to `CC(=O)N[C@@H]1CCN(c2cc(C)nn3c(-c4nccs4)c(C)nc23)C1`, the remaining at 1 h, 1 µM in data set [1] and in data set [2] was greater than 95% in each case.
Turning to `COc1ccc(-c2c(C)nc3c(N4CC[C@@H](NC(C)=O)C4)cc(C)nn23)cn1`, the remaining at 1 h, 1 µM in data set [1] and in data set [2] was greater than 95% in each case.
Consider `COc1ccc(-c2c(C)nc3c(N4CC=CC4)cc(C)nn23)cc1OC`, for which the remaining at 1 h, 1 µM in data set [1] and in data set [2] was greater than 95% each time.
Turning to `COc1ccc(-c2c(C)nc3c(N4CCC(F)(F)C4)cc(C)nn23)cc1OC`, the remaining at 1 h, 1 µM in data set [1] and in data set [2] was greater than 95% each time.
With `COc1ccc(-c2c(C)nc3c(N4CCOCC4)cc(C)nn23)cc1OC`, the remaining at 1 h, 1 µM in data set [1] and in data set [2] was greater than 95% in each case.
With `COc1ccc(-c2c(C)nc3c(N4CCN(C(=O)OC(C)(C)C)CC4)cc(C)nn23)cc1OC`, the remaining at 1 h, 1 µM in data set [1] and in data set [2] was greater than 95% throughout.
Turning to `COc1ccc(-c2c(C)nc3c(N4CC[C@@H](N=[N+]=[N-])C4)cc(C)nn23)cc1OC`, the remaining at 1 h, 1 µM in data set [1] and in data set [2] was greater than 95% in each case.
For `COc1cc(-c2c(C)nc3c(N4CC[C@@H](NC(C)=O)C4)cc(C)nn23)cc(OC)c1OC`, the remaining at 1 h, 1 µM in data set [1] and in data set [2] was greater than 95% each time.
Consider `CC(=O)N[C@@H]1CCN(c2cc(C)nn3c(-c4ccc(C#N)cc4)c(C)nc23)C1`, for which the remaining at 1 h, 1 µM in data set [1] and in data set [2] was greater than 95% throughout.
As for `COc1ccc(-c2c(C)nc3c(N4CC[C@@H](N5CCOCC5)C4)cc(C)nn23)cc1OC`, the remaining at 1 h, 1 µM in data set [1] and in data set [2] was greater than 95% throughout.
Turning to `CC(=O)N[C@@H]1CCN(c2cc(C)nn3c(-c4ccco4)c(C)nc23)C1`, the remaining at 1 h, 1 µM in data set [1] and in data set [2] was greater than 95% each time.
As for `COc1ccc(-c2c(C)nc3c(N4CCN(C(C)=O)CC4)cc(C)nn23)cc1OC`, the remaining at 1 h, 1 µM in data set [1] and in data set [2] was greater than 95% throughout.
`COc1ccc(-c2c(C)nc3c(N4CC[C@@H](NS(C)(=O)=O)C4)cc(C)nn23)cc1OC`: the remaining at 1 h, 1 µM in data set [1] and in data set [2] was greater than 95% throughout.
In the case of `COc1ccc(-c2c(C)nc3c(N4CC[C@@H](NC(=O)NC(C)C)C4)cc(C)nn23)cc1OC`, the remaining at 1 h, 1 µM in data set [1] and in data set [2] was greater than 95% each time.
